# Screens deposited in PubChem by several laboratories.
# The list is not random: actives were taken first. Their share in the collection is about 3.6%.
# Measles CPE – compounds protecting cells from measles virus cytopathic effect, primary screen, measles RdRp inhibitor project, single point, MLSMR library, absorbance; protection (pct of control), % at 4 µM; Measles virus-infected cells, CPE protection; AID 841, 2007; 140,000 compounds, 1.5% hits; in the data active = protection mostly above about 24%, no sharp cut-off; inactive = mostly below about 26%
# Yeast lifespan up – compounds extending yeast replicative lifespan, primary screen, S. cerevisiae, OD615; inhibition of the nicotinamide effect, % at 10 µM; S. cerevisiae growth with nicotinamide; deaD strain in restrictive glucose medium; 130,000 compounds, 0.68% hits;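 active = inhibition above a set limit, placed 3 SD over the median of all compounds, cut at about 26% in these data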;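 also: 0% = nicotinamide-treated wells and 100% = cells grown without nicotinamide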
#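 Assay system: engineered S. cerevisiae DeaD replicative-lifespan strain, galactose-grown log-phase cells; Buffer or medium: CSMM-D glucose medium, restrictive; Probe or stimulus: nicotinamide 1.5 mM; Compound: single dose 10 µM compound, 0.25% DMSO; Schedule: 4 h preincubation then 48 h treatment at 30 °C; Technique: OD615 measurement.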
# Yeast growth inh – growth inhibitors of yeast BB579 in restrictive medium, primary screen, yeast lifespan-shortening project, S. cerevisiae. inhibition, % at 10 µM. OD615, 48 h. AID 804, 2007. 140,000 compounds, 0.51% hits;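 active = inhibition above a set limit, 3 SD over the mean compound inhibition, cut at about 44% in these data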
#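 controls = amphotericin B 10 µg/mL, positive | assay system = DeaD yeast strain BB579 | schedule = 48 h compound exposure at 30 °C after 4 h preincubation | detection = OD615 turbidity measurement | medium = restrictive CSMM-D medium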
# RAM inhibit – inhibitors of the yeast RAM network, primary screen, dse1pr::URA3 reporter, 5-FOA selection | 190,000 compounds, 1.8% hits | inhibition, % at 50 µM | AID 868, 2007 | S. cerevisiae dse1pr::URA3 reporter, 5-FOA growth OD615, 2 d; analog-sensitive cbk1-as2 kinase mutant strain;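 active = inhibition above a set limit, 3 SD over mean compound inhibition, cut at about 8.4% in these data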;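 also: 0% = DMSO-only wells with no growth and 100% = 10 µM 1-NA-PP1 full growth; inhibition rescues growth on 5-FOA so higher OD means more RAM inhibition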
# Numbers without * were called inactive; / = no result given.
SMILES,Measles CPE,Yeast lifespan up,Yeast growth inh,RAM inhibit
COc1ccccc1NC(=O)N1CCC(c2nc3ccccc3o2)CC1,/,/,/,0.5
COC(=O)CCC(=O)COc1ccccc1C#N,40.5*,-5.1,-62.5,1.2
N#CCSCC(=O)Nc1ccc(Br)cc1,73.2*,-21.7,-30.9,0.9
CCN1CCN(C(c2nnnn2Cc2ccc3c(c2)OCO3)C(C)C)CC1 (configuration not stated),56.4*,/,-14.8,-0.4
CC1CCCCN1C(=O)Cn1cc(C#N)c2ccccc21 (configuration not stated),39.7*,/,-10.8,0.8
Cc1ccc(Cn2c(C(=O)O)cc3sccc32)cc1,6.8,26.3*,-33.8,7.3
COC(=O)C1=C(C)N(Cc2ccco2)C(=O)/C1=C\c1ccc([N+](=O)[O-])cc1,/,/,/,10.0*
O=C(NC(=S)NCCC1=CCCCC1)c1cncc(Br)c1,12.9,0.2,-26.2,2.2
O=C(CCN1CCCCCC1)Nc1ccc(F)c(F)c1,14.0,-4.1,-36.8,1.0
Cc1cc(OCc2ccc(F)cc2)nc(-c2ccccc2O)n1,32.5*,-2.9,-4.5,4.0
COCCN(C(=S)Nc1cccc(C)c1)C(C)c1cccnc1 (configuration not stated),/,/,/,0.2
O=C(/C=C/c1ccccc1)C1C(=O)c2ccccc2C1=O,3.3,42.7*,-49.4,4.5
CCOc1ccc(/C=N/Nc2ccc(C(F)(F)F)cc2[N+](=O)[O-])cc1O,32.1*,-0.3,-39.3,3.4
COc1ccc(C(C)=O)cc1COc1ccccc1[N+](=O)[O-],/,/,/,4.7
Cc1ccc(CSc2ncnc3c2cnn3-c2ccccc2)cc1,1.6,1.7,-28.3,6.6
O=C(O)c1c(Cl)nc2ccccn12,/,/,/,5.6
CCOC(=O)c1c(C2CC2)csc1NC(=O)COC(=O)c1ccc[n+]([O-])c1,34.6,-2.7,-5.2,5.6
COC(=O)CC/C(O)=C1\C(=O)CC(C)(C)CC1=NCCc1nc2ccccc2[nH]1,/,/,/,0.0
N#C/C(=N\Nc1ccccc1F)c1nc(-c2ccccc2)cs1,/,/,/,9.8*
Cc1cc(-n2[nH]c(C)c(C)c2=O)nc(-c2ccccc2O)n1,19.1,/,-13.5,3.8
C=CCn1c(=O)/c(=C2/Sc3cc(OC)ccc3N2C)s/c1=C1\C(=O)N(CC)C(=S)N1C,/,/,/,10.5*
CCOC(=O)C(NC(=O)CC)(Nc1ccccc1)C(F)(F)F (configuration not stated),24.0*,1.1,-41.3,1.6
CC(C)N(C(=S)Nc1cc(S(=O)(=O)N2CCOCC2)ccc1Cl)c1ccccc1,2.6,39.5*,-10.6,0.1
O=C(C1CC(c2ccccc2O)=NO1)N1CCCCC1 (configuration not stated),5.6,-11.8,-1.8,-0.5
CCCCN1C2CCCC1CC(NC(=O)C1CCCCC1)C2 (configuration not stated),2.9,/,-26.8,0.2
SMILES,Measles CPE,Yeast lifespan up,Yeast growth inh,RAM inhibit
CCN(CC)S(=O)(=O)c1cc(NC(=O)COC(=O)CCC(=O)c2cccs2)ccc1C,/,/,/,7.4
COc1cc(NC(=S)NCCC(c2ccccc2)c2ccccc2)c(OC)cc1Cl,38.0*,-0.1,-2.4,4.2
Cn1c(C(=O)NCC2CCCO2)cc2oc3ccccc3c21 (configuration not stated),10.9,-27.8,-6.1,0.4
CC1CCCCN1C(=O)Cn1cc(/C=C2/C(=O)Nc3ccccc32)c2ccccc21 (configuration not stated),16.6,-4.7,-20.8,9.4*
CN(C[C@H](Cc1ccccc1)N(C[C@H](Cc1ccccc1)N(CCc1cc(C(F)(F)F)cc(C(F)(F)F)c1)N=O)N=O)N=O,/,/,/,7.1
O=C(O)CC/C(=C\c1ccc(Cl)c([N+](=O)[O-])c1)c1nc2ccccc2s1,7.5,9.1,-23.3,10.7*
C/C(=C\c1ccc2c(c1)OCO2)C(=O)c1c(C)cc(C)[nH]c1=O,/,/,/,-0.7
CCCCc1ccc(NC(=S)NCCN2CCOCC2)cc1,/,/,/,-0.5
COc1cccc(NC(=S)N2CCn3c(nc4ccccc43)C2)c1,/,/,/,3.6
O=C(Oc1ccc(=O)n(-c2ccccc2)n1)c1ccccc1,0.1,35.9*,-52.2,-1.0
CCOC(=O)C1=C(C)Nc2nc(=S)[nH]n2C1c1ccc(Cl)cc1 (configuration not stated),6.1,61.8*,-49.6,3.3
CC(=O)Nc1ccc(N=Nc2ccc(O)cc2)cc1,17.4,-4.3,-37.2,-0.7
O=C(NCc1ccccc1)C1=C[C@@H](c2ccc(Br)cc2)C[C@@H](OCc2ccc(CO)cc2)O1,/,/,/,8.8*
CSc1ccc(C(=S)N2CCN(Cc3ccccc3)CC2)cc1,1.5,30.7*,-68.1,-0.1
CSc1ncc(Cl)c(C(=O)Nc2ccccc2Cl)n1,9.2,-3.1,-26.4,4.3
Clc1ccc2nnnc(-c3ccccc3)c2c1,8.4,2.5,45.5*,-0.1
COc1ccc(C=O)cc1COc1ccc(F)cc1F,8.4,-11.2,-57.5,0.7
O=C(CCCCCN1C(=O)c2ccccc2C1=O)Oc1ccc2c3c(c(=O)oc2c1)CCC3,16.0,23.3,-50.0,11.2*
COc1ccc(/C=C/C2=CCN(Cc3ccc(OC)cc3)CC2)cc1,/,/,/,0.0
N#CC1=C(N)N2C(=C(C#N)C1c1ccc(Br)cc1)Nc1ccccc12 (configuration not stated),13.7,-2.8,-16.7,5.7
CCN(CC)S(=O)(=O)c1cc(NS(=O)(=O)c2cc(Cl)ccc2Cl)ccc1C,11.2,19.5,-38.4,11.1*
Cc1ccc(-n2c(C)cc(C(=O)COC(=O)C3=NNC(=O)CC3)c2C)cc1,29.2*,-3.3,-18.6,0.2
Cc1cc(CSc2ccccc2)ccc1NC(=O)COc1ccccc1,3.1,-5.3,-27.3,8.6*
COc1ccccc1NC(=O)Cc1csc(NC(=O)c2ccccc2)n1,/,/,/,9.2*
O=c1cc(-c2cccs2)oc2ccc(Cl)cc12,16.3,-10.6,12.8,0.8
COc1ccc(CCNc2oc(COc3ccc(Br)cc3)nc2C#N)cc1OC,3.1,-1.6,-62.9,10.0*
O=C(COc1ccc2ccccc2c1)Nc1cccc(C(=O)Nc2ccccc2C(=O)O)c1,14.7,63.7*,-35.1,4.6
CCN1CCCC1CNS(=O)(=O)c1ccc(Cl)c(C(F)(F)F)c1 (configuration not stated),/,/,/,-0.2
CN=C(C)c1c(O)c2ccccc2oc1=O,5.3,1.8,-7.1,-0.7
